Data on 13 molecules can be found in ChEMBL document CHEMBL1138596, “Synthesis and biological evaluation of novel 4-(hetero) aryl-2-piperazino quinazolines as anti-leishmanial and anti-proliferative agents” (Bioorg Med Chem Lett, 2009).

Data set [1] relates to Leishmania donovani. The experiment in a line: Antileishmanial activity against Leishmania donovani MHOM/IN/Dd8 amastigotes infected in mouse J774A1 cells assessed as luciferase activity after 48 hrs. Format: functional, organism-based. Conditions: for IC50: MHOM/IN/Dd8, J774.A1, 48 h; for Activity: J774.A1. The procedure, abridged:
(§1)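 L. donovani parasites transfected with firefly luciferase gene, maintained in medium 199 with 10% fetal calf serum, penicillin (50 U/ml) and streptomycin under G418 pressure; compounds tested at various concentrations against transgenic promastigotes and intracellular amastigotes; IC50 calculated by Probit analysis.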

Another data set has as its system Vero. The experiment in a line: Antiproliferative activity against african green monkey Vero cells by MTT assay. The data set is classed as cell-based. Conditions: Chlorocebus sabaeus. The procedure, abridged: (§2)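 Twofold serial dilutions of compound up to a highest concentration of 50 µg/mL; viability read by MTT assay; panel of DU145 prostate, MCF-7 breast, KB oral epidermal, C33A cervical carcinoma lines and non-cancerous VERO cells.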
(Formazan colour is commonly taken as a measure of viable cells.)

Another data set relates to DU-145. The experiment in a line: Antiproliferative activity against human DU145 cells by MTT assay. Format: functional, cell-based. The procedure, abridged:
as §2

The subject of the next data set is KB. The experiment in a line: Antiproliferative activity against human KB cells by MTT assay. Format: functional, cell-based. The procedure, abridged: as §2
Data set [2] is described as follows: (§3) Selectivity index, ratio of CC50 for mouse J774A1 cells to IC50 for Leishmania donovani MHOM/IN/Dd8 amastigotes. Format: functional, J774.A1.
A short description of data set [3]: Cytotoxicity against mouse J774A1 cells. Format: cell-based, J774.A1. The procedure, abridged:
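Mouse macrophage line J-774-A-1; cytotoxicity read by MTT assay.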

A further data set deals with C-33-A. The experiment in a line: Antiproliferative activity against human C33A cells by MTT assay. Format: functional, cell-based. The procedure, abridged: as §2
Data set [4] has as its system Leishmania donovani. As to the kind of experiment: Antileishmanial activity against Leishmania donovani MHOM/IN/Dd8 promastigotes assessed as luciferase activity after 72 hrs. The data set is classed as functional, organism-based. To be noted: MHOM/IN/Dd8, 72 h. The procedure, abridged: as §1
A further data set has as its system MCF7. The experiment in a line: Antiproliferative activity against human MCF7 cells by MTT assay. The data set is classed as functional, cell-based. The procedure, abridged:
as §2

The next data set deals with J774.A1. The description is as §3. Format: functional.

Values after ≈ are worked out from the molar mass of the structure shown.

What is called IC50 is the point on the concentration scale where inhibition reaches its midpoint. The term CC50 denotes the concentration that lowers cell viability or growth by half. `c1ccc2c(-c3c[nH]c4ccccc34)nc(N3CCOCC3)nc2c1`: the half-inhibitory concentration (IC50) was 25.1 µg/mL (≈ 76.1 µM) with Leishmania donovani [1]; more than 50 µg/mL in the data set with Vero; more than 50 µg/mL in the data set on DU-145; more than 50 µg/mL in the data set with KB; more than 50 µg/mL in the data set with C-33-A; 1.8 µg/mL (≈ 5.45 µM) in the data set with Leishmania donovani [4]. This molecule came in with an IC50 with MCF7 of more than 50 µg/mL. Also, the “Ratio CC50/IC50” value in [2] amounted to 1.99. In [3], the CC50 was found to be 50.1 µg/mL (≈ 152 µM).
Take `c1ccc2c(-c3c[nH]c4ccccc34)nc(N3CCCCC3)nc2c1`: the IC50 is more than 50 µg/mL in the data set on Vero; more than 50 µg/mL in the data set on DU-145; more than 50 µg/mL in the data set on KB; more than 50 µg/mL in the data set with C-33-A; more than 10 µg/mL with Leishmania donovani [4]; more than 50 µg/mL in the data set with MCF7.
Consider `Fc1ccc(N2CCN(c3nc(-c4c[nH]c5ccccc45)c4ccccc4n3)CC2)cc1`, for which the IC50 is 12.3 µg/mL (≈ 29.1 µM) in the data set with Leishmania donovani [1]; more than 50 µg/mL with Vero; more than 50 µg/mL in the data set with DU-145; more than 50 µg/mL with KB; more than 50 µg/mL in the data set on C-33-A; 1.72 µg/mL (≈ 4.06 µM) with Leishmania donovani [4]. Moreover, the half-maximal inhibitory concentration (IC50) with MCF7 is more than 50 µg/mL. Further, the “Ratio CC50/IC50” value in data set [2] is given as 1.9. The molecule also registered a CC50 in data set [3] of 23.4 µg/mL (≈ 55.3 µM).
Take `COc1cc(OC)c(-c2nc(N3CCNCC3)nc3ccccc23)c(OC)c1`: the Activity result with Leishmania donovani [1] was “Toxic”. For the same molecule, the IC50 is more than 50 µg/mL in the data set on Vero; more than 50 µg/mL in the data set with DU-145; more than 50 µg/mL in the data set with KB; more than 50 µg/mL in the data set on C-33-A; 0.25 µg/mL (≈ 0.657 µM) with Leishmania donovani [4]; more than 50 µg/mL with MCF7.
Consider `CN1CCN(c2nc(-c3cn(C)c4ccccc34)c3ccccc3n2)CC1`, for which the Activity entry in the data set with Leishmania donovani [1] is “Toxic”. Moreover, the IC50 in the data set on Vero is more than 50 µg/mL; with DU-145 it was more than 50 µg/mL; in the data set with KB it was more than 50 µg/mL; with C-33-A, more than 50 µg/mL; in the data set with Leishmania donovani [4], 0.62 µg/mL (≈ 1.73 µM); with MCF7, more than 50 µg/mL. Also, the CC50 in [3] was found to be 1.03 µg/mL (≈ 2.88 µM).
Consider `COc1ccc(-c2nc(N3CCN(C)CC3)nc3ccccc23)c(OC)c1`, for which the 50% inhibitory concentration (IC50) is 4.28 µg/mL (≈ 11.7 µM) in the data set with Leishmania donovani [1]; more than 50 µg/mL in the data set with Vero; more than 50 µg/mL in the data set on DU-145; more than 50 µg/mL in the data set on KB; more than 50 µg/mL in the data set on C-33-A; 3.79 µg/mL (≈ 10.4 µM) in the data set on Leishmania donovani [4]. Besides, in the data set on MCF7, the IC50 is more than 50 µg/mL. Also, the “Ratio CC50/IC50” value in data set [2] worked out at 4.21. The molecule also displayed a CC50 in data set [3] of 18 µg/mL (≈ 49.4 µM).
Consider `COc1ccc(-c2nc(N3CCNCC3)nc3ccccc23)c(OC)c1`, for which the 50% inhibitory concentration (IC50) with Leishmania donovani [1] is 5.11 µg/mL (≈ 14.6 µM); in the data set with Vero it was more than 50 µg/mL; with DU-145, more than 50 µg/mL; with KB it was more than 50 µg/mL; with C-33-A, more than 50 µg/mL; with Leishmania donovani [4] it was 0.624 µg/mL (≈ 1.78 µM). Also, the IC50 with MCF7 is more than 50 µg/mL. Further, in data set [2], the “Ratio CC50/IC50” value was determined as 0.78. The molecule also showed a CC50 in data set [3] of 3.98 µg/mL (≈ 11.4 µM).
Turning to Sodium stilbogluconate, the Ratio CC50/IC50 in the data set on J774.A1 was found to be 6.38.
`N=C(N)c1ccc(OCCCCCOc2ccc(C(=N)N)cc2)cc1` [PENTAMIDINE]: in data set [2], the “Ratio CC50/IC50” value was 2.07.
In the case of `COc1cc(OC)c(-c2nc(N3CCN(C)CC3)nc3ccccc23)c(OC)c1`, the IC50 in the data set on Leishmania donovani [1] is 12.4 µg/mL (≈ 31.6 µM); in the data set with Vero, more than 50 µg/mL; in the data set on DU-145 it was more than 50 µg/mL; in the data set on KB, more than 50 µg/mL; with C-33-A it was more than 50 µg/mL; with Leishmania donovani [4] it was 6.2 µg/mL (≈ 15.7 µM). For the same molecule, the half-inhibitory concentration (IC50) in the data set with MCF7 was more than 50 µg/mL. For the same molecule, the “Ratio CC50/IC50” value in data set [2] was more than 8.03. The molecule also yielded a cytotoxic concentration (CC50) in [3] of more than 100 µg/mL.
As for `CN1CCN(c2nc(-c3c[nH]c4ccccc34)c3ccccc3n2)CC1`, the IC50 worked out at 4.17 µg/mL (≈ 12.1 µM) in the data set with Leishmania donovani [1]; 22.3 µg/mL (≈ 64.9 µM) in the data set on Vero; 20.8 µg/mL (≈ 60.6 µM) with DU-145; 4.9 µg/mL (≈ 14.3 µM) with KB; 11.5 µg/mL (≈ 33.5 µM) in the data set on C-33-A; 0.68 µg/mL (≈ 1.98 µM) in the data set on Leishmania donovani [4]. In addition, it took 6 µg/mL (≈ 17.5 µM) to reach half-maximal inhibition in the data set on MCF7 (IC50). For the same molecule, the “Ratio CC50/IC50” value in [2] is given as 1.74. Further, the CC50 in [3] was 7.27 µg/mL (≈ 21.2 µM).
For `Cn1cc(-c2nc(N3CCNCC3)nc3ccccc23)c2ccccc21`, the IC50 was 12.5 µg/mL (≈ 36.4 µM) with Leishmania donovani [1]; more than 50 µg/mL in the data set with Vero; more than 50 µg/mL in the data set on DU-145; more than 50 µg/mL with KB; more than 50 µg/mL in the data set with C-33-A; 0.28 µg/mL (≈ 0.815 µM) in the data set with Leishmania donovani [4]. Also, the IC50 in the data set with MCF7 was more than 50 µg/mL. The “Ratio CC50/IC50” value in data set [2] stood at 1.28. The midpoint of cytotoxicity in data set [3], the CC50, lay at 16 µg/mL (≈ 46.6 µM).
As to `c1ccc2c(-c3c[nH]c4ccccc34)nc(N3CCNCC3)nc2c1`, the Activity entry in the data set on Leishmania donovani [1] was “Toxic”. Further, the IC50 is 8.9 µg/mL (≈ 27 µM) in the data set on Vero; 12.5 µg/mL (≈ 37.9 µM) in the data set with DU-145; 4 µg/mL (≈ 12.1 µM) with KB; 8.2 µg/mL (≈ 24.9 µM) in the data set with C-33-A; 0.56 µg/mL (≈ 1.7 µM) with Leishmania donovani [4]; 14.1 µg/mL (≈ 42.8 µM) in the data set with MCF7. In data set [3], this molecule showed a CC50 of 3.11 µg/mL (≈ 9.44 µM).
